Consider 17 molecules from PubChem BioAssay AID504653 (Molecular Libraries Program, Specialized Chemistry Center, …, 2011).

The structures appear in SMILES notation. Calls of active or inactive are those of the source.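 How the source made its calls: active means caspase 3/7 peak fold activation above 5 at a dose under 20 µM within 7 h; inactive means the rest.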

The test system of this assay is SW403 caspase-3/7 Glo luminescence, 7 h. The assay is described as follows: apoptosis induction by VCP inhibitors – cell-based, mechanism study for p97 inhibitor project (AID 504653). The following applies: active compounds read high. The essentials:
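test system = SW403 cells | control set = 1 % DMSO reference | schedule = 7 h compound exposure, then 1 h reagent incubation at room temperature | technique = Caspase-3/7 Glo reagent, luminescence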
Turning to `c1ccc(CNc2nc(N3CCOc4ccccc43)nc3ccccc23)cc1`, the maximal fold activation is 1.6 (inactive).

Consider `COc1cccc2c(NCc3ccccc3)nc(NCc3cccs3)nc12`, for which the maximal fold activation is 24.

In the case of `COc1cccc2c(NCc3ccccc3)nc(Nc3nc4ccccc4n3C)nc12`, the maximal fold activation is 16.

For `COc1cccc2c(NCc3ccccc3)nc(-n3c(N)nc4cc(Cl)c(Cl)cc43)nc12`, the maximal fold activation was 1.6 (inactive).

For the molecule `Clc1cccc(Nc2nc(NCc3ccccc3)c3ccccc3n2)c1`, the maximal fold activation is 7.3 (inactive).

As for `COc1cccc2c(NCc3ccccc3)nc(NCc3ccccc3)nc12`, the maximal fold activation was 12 (inactive).

With `CCN(CC)CCOc1cccc2c(NCc3ccccc3)nc(N3CCOc4ccccc43)nc12`, the maximal fold activation was 8 (inactive).

Consider `Fc1cccc(CNc2nc(NCc3ccccc3)c3ccccc3n2)c1`, for which the maximal fold activation was 5.9 (inactive).

As to `OCCOc1cccc2c(NCc3ccccc3)nc(N3CCOc4ccccc43)nc12`, the maximal fold activation is 1.3 (inactive).

Turning to `Cc1ccc(CNc2nc(NCc3ccccc3)c3ccccc3n2)cc1`, the maximal fold activation is 13 (inactive).

As to `Fc1cccc(Nc2nc(NCc3ccccc3)c3ccccc3n2)c1`, the maximal fold activation is 15 (inactive).

`c1ccc(CNc2nc(N3CCOc4ccccc43)nc3ccsc23)cc1`: the maximal fold activation was 1.4 (inactive).

Turning to `Brc1cccc(CNc2nc(NCc3ccccc3)c3ccccc3n2)c1`, the maximal fold activation is 18.

Turning to `COc1cccc2c(NCc3ccccc3)nc(-n3c(N)nc4ccccc43)nc12`, the maximal fold activation was 29.

On to `COc1cccc2c(NCc3ccccc3)nc(N3CCOc4ccccc43)nc12`, for which the maximal fold activation was 1.6 (inactive).

For the molecule `FC(F)(F)c1ccc(CNc2nc(NCc3ccccc3)c3ccccc3n2)cc1`, the maximal fold activation was 26.

On to `COc1cccc(CNc2nc(NCc3ccccc3)c3ccccc3n2)c1`, for which the maximal fold activation was 3.3 (inactive).
